Tests used:
[1] = Metabolic stability in human A375 cells xenografted in BALB/c nude mouse assessed as radioactivity after 2 by HPLC analysis; assay type: ADME, cell-based, A-375; conditions: in vivo
In short: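 A375-tumored Balb/c nude mice received 18-20 MBq tracer iv. Plasma and urine were spiked with unlabeled FPHCys and KF and injected directly; tissues were sonicated in saline with carrier and centrifuged at 6000g. Radio-HPLC on C18 with methanol/phosphate buffer pH 6 gave intact fraction as authentic peak over total activity, at 0.25, 1 and 2 h.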

A-375 [2] = assay: Drug uptake in human A375 cells in presence of amino acid transport system L inhibitor BCH; assay type: ADME, cell-based
In short: (§1)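 Cells were prepared as for the uptake assay and preincubated at 37 °C with inhibitor at 12.5 mmol/L in PBS; controls received PBS. 0.37 MBq [18F]tracer was added and incubated 30 min at 37 °C. Cells were washed cold, lysed and γ-counted. Uptake is given as % of the control group, n = 3.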

HT-29 = assay: Drug uptake in human HT-29 cells in presence of amino acid transport system L inhibitor BCH; assay type: ADME, cell-based; in short: as §1
A-375 [3] = assay: Cellular uptake in human A375 cells assessed as accumulation per 10^5 cells after 15 to 60 mins by gamma-counter; assay type: ADME, cell-based
In short: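 Cells seeded at 2.5 × 10^5 per well in RPMI-1640 with 10% FBS and 2 mM L-glutamine, attached overnight, then washed with warm PBS. Incubated at 37 °C with 0.37 MBq [18F]tracer in PBS for 2–240 min. Cells washed with ice-cold PBS, lysed in 0.2 N NaOH and counted by γ-counter. Read as % applied dose per 10^5 cells, decay-corrected, n = 3.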

SMILES | Stability [1] [%] | Drug uptake (A-375 [2]) | Drug uptake (HT-29) | Drug uptake (A-375 [3]) [%]
Cl.N[C@@H](CCSCCC[18F])C(=O)O | 78 | – | – | –
Cl.N[C@H](CCSCCC[18F])C(=O)O | – | Not Active | Not Active | 6.8

Source: ChEMBL document CHEMBL1687936, “Radiosynthesis and biological evaluation of L- and D-S-(3-[18F]fluoropropyl)homocysteine for tumor imaging using positron emission tomography” (J Med Chem, 2011)
